Experimental data: ChEMBL document CHEMBL4834403, “Design and Synthesis of Novel Epigenetic Inhibitors Targeting Histone Deacetylases, DNA Methyltransferase 1, and Lysine Methyltransferase G9a with In Vivo Efficacy in Multiple Myeloma” (J Med Chem, 2021)

Experiments:
[1] = tested on: NCI-H929; experiment: Antiproliferative activity against human NCI-H929 cells assessed as inhibition of cell proliferation measured up to 72 hrs by CellTiter96 Aqueous one reagent based assay; type: functional; conditions: NCI-H929, 72 h, time hrs <=72
[2] = Antiproliferative activity against human KMS-28BM cells assessed as inhibition of cell proliferation measured up to 72 hrs by CellTiter96 Aqueous one reagent based assay; type: functional; conditions: time hrs <=72
[3] = tested on: JJN-3; experiment: Antiproliferative activity against human JJN-3 cells assessed as inhibition of cell proliferation measured up to 72 hrs by CellTiter96 Aqueous one reagent based assay; type: functional; conditions: JJN-3, 72 h, time hrs <=72
[4] = target: Histone deacetylase 1 (Homo sapiens, UniProt Q13547); experiment: Inhibition of full length human C-terminal His-tagged/C-terminal Flag-tagged HDAC1 using fluorogenic acetylated peptide as substrate incubated for 30 mins by fluorescence plate reader assay
Histone deacetylase 1, sequence (Q13547 whole entry): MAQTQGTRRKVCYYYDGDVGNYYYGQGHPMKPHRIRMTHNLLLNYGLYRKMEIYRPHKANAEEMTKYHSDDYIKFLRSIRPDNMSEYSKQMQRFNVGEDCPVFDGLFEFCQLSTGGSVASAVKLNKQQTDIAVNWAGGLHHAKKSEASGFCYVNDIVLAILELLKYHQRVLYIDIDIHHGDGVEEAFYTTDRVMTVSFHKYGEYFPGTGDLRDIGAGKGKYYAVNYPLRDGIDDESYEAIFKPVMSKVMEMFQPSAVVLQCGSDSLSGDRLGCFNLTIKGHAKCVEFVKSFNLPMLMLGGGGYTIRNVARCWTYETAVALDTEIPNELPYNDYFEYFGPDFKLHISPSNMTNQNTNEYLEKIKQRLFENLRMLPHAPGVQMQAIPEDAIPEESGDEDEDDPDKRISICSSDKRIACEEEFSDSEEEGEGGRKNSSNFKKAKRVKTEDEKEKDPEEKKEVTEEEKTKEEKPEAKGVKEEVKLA

[5] = target: Histone deacetylase 3/Nuclear receptor corepressor 2 (HDAC3/NCoR2) (Homo sapiens, UniProt O15379); experiment: Inhibition of full length human C-terminal His-tagged HDAC3/human N-terminal GST-agged NCOR2 using fluorogenic acetylated peptide as substrate incubated for 30 mins by fluorescence plate reader assay; type: protein-complex assay
Histone deacetylase 3/Nuclear receptor corepressor 2 (HDAC3/NCoR2), sequence (O15379 whole entry): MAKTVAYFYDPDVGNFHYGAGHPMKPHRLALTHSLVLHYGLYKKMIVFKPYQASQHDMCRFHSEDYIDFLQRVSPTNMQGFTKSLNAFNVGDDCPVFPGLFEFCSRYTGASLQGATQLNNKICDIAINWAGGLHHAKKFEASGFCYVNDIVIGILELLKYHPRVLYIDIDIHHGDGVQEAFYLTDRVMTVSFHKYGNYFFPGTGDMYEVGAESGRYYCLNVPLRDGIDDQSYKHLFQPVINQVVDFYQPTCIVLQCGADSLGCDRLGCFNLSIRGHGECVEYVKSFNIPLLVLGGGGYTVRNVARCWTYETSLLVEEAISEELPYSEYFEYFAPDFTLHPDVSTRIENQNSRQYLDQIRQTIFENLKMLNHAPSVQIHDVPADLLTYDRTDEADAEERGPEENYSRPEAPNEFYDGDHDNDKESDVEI
Histone deacetylase 3/Nuclear receptor corepressor 2 (HDAC3/NCoR2), sequence (Q9Y618 whole entry, further chain): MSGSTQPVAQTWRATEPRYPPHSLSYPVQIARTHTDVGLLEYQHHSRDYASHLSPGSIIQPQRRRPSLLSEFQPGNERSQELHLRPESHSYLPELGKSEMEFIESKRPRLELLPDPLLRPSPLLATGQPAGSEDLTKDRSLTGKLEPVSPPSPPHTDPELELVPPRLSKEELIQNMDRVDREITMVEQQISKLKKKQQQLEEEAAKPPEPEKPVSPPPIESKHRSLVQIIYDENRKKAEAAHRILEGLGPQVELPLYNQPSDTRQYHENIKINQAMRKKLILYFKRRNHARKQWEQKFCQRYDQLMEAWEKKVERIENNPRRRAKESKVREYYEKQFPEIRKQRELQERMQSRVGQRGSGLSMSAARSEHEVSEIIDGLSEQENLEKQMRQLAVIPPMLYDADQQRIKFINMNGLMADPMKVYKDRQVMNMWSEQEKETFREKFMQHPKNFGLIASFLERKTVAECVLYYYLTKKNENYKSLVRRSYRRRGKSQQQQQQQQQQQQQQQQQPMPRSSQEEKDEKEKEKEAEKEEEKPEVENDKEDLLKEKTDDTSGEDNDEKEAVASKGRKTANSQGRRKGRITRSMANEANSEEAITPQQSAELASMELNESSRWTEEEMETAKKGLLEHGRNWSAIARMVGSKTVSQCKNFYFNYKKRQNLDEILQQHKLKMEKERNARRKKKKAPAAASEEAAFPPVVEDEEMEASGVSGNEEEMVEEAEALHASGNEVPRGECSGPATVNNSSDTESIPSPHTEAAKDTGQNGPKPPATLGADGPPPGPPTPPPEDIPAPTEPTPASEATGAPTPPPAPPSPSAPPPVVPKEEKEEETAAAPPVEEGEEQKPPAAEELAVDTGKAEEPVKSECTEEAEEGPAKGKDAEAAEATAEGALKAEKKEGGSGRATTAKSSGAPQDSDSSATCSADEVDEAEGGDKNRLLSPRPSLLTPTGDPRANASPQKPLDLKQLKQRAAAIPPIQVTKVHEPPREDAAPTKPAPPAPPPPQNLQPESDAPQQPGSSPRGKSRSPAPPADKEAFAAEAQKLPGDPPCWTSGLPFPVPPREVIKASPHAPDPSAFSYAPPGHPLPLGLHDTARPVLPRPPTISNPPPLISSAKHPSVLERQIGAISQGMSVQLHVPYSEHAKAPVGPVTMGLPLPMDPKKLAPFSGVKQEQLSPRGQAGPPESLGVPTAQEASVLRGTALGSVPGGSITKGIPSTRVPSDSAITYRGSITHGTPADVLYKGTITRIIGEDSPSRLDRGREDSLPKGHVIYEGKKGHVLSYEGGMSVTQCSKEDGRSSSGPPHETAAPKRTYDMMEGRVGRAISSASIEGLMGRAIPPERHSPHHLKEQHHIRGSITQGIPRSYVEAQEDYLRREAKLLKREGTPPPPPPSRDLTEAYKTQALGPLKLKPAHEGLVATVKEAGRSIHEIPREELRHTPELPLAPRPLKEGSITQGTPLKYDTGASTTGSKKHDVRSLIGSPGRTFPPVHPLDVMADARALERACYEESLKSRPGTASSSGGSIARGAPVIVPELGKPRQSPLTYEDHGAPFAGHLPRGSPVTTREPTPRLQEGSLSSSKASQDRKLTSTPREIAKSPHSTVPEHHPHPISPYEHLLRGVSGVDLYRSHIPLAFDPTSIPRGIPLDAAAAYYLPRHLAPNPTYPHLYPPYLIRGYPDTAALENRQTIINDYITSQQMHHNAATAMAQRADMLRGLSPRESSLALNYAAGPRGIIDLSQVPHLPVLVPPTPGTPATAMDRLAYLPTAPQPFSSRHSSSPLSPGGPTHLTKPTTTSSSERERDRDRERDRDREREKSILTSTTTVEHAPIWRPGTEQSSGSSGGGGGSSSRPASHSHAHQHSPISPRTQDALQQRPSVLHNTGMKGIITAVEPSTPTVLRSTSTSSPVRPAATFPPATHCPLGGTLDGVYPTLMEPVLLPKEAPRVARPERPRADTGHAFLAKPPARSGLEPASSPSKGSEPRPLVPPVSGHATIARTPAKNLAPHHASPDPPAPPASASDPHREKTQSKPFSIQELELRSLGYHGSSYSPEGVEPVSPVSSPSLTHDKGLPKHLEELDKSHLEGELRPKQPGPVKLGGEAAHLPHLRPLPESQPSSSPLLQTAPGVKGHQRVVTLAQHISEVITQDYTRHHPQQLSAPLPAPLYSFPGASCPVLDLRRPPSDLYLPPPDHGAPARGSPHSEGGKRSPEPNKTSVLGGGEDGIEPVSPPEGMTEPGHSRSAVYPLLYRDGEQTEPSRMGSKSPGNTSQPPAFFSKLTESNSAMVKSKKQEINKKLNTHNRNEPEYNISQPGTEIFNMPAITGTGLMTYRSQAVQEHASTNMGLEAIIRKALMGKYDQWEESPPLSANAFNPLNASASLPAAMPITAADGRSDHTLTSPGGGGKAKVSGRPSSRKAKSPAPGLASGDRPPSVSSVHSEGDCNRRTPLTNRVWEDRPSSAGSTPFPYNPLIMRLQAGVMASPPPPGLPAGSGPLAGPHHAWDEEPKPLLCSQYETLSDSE

[6] = target: T1, Histone-lysine N-methyltransferase EHMT2 (Homo sapiens, UniProt Q96KQ7); experiment: Inhibition of human G9a enzyme using histone monomethyl-H3K9 peptide as substrate incubated for 1 hr in presence of SAM by TR-FRET assay
T1 sequence (Q96KQ7 whole entry): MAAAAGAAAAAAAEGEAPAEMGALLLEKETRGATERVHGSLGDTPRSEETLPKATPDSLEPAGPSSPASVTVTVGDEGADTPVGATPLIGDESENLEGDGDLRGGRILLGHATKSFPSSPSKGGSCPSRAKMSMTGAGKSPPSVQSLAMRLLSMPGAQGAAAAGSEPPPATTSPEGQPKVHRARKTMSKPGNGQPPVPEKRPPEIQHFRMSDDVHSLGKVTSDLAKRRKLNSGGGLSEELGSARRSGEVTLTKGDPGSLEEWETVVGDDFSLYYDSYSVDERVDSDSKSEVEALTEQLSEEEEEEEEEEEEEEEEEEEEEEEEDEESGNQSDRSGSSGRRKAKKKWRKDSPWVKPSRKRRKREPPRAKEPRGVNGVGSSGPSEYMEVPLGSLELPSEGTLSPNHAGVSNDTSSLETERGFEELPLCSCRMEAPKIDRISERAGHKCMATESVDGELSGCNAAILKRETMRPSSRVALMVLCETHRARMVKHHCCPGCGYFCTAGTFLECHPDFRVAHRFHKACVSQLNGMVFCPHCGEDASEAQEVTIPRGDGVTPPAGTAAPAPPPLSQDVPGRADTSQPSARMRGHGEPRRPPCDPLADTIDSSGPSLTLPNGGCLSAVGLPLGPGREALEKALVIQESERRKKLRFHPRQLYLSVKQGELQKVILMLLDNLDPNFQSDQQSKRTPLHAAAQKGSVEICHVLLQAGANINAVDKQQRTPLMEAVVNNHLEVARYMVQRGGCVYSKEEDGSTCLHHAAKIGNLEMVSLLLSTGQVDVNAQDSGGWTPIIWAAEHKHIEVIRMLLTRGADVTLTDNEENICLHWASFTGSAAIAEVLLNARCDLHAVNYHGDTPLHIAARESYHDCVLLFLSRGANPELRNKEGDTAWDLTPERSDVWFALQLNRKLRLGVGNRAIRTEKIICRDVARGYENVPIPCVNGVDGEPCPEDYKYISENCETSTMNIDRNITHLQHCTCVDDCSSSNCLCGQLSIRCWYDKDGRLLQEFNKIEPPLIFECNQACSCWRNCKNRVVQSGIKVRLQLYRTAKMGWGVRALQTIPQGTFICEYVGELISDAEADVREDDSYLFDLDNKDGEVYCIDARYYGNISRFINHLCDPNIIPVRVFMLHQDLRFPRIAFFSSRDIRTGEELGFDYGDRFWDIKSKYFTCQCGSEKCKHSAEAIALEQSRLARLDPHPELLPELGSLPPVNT

[7] = tested on: MM1.S; experiment: Antiproliferative activity against human MM1.S cells assessed as inhibition of cell proliferation measured up to 72 hrs by CellTiter96 Aqueous one reagent based assay; type: functional
[8] = tested on: THLE-2; experiment: Cytotoxicity against human THLE-2 cells assessed as decrease in cell viability measured after 72 hrs by Vialight-plus cell proliferation assay; type: cell-based; conditions: thle-2, 72 h
Summary of the method: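 Human THLE-2 cells exposed to compound for 72 h. Cytotoxicity reported as LC50 and pLC50, averaged from at least two independent experiments on different days.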

[9] = Toxicity in mouse assessed as mouse death at 10 mg/kg, ip after 10 mins; type: organism-based; conditions: in vivo
Summary of the method: (§1)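 Observation made during a preliminary pharmacokinetic study with i.p. dosing, n = 5 mice per dose level, with blood extraction after administration.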

[10] = Toxicity in mouse assessed as mouse death at 5 mg/kg, ip after 15 mins; type: organism-based; conditions: in vivo, 0.25 h; summary of the method: as §1
[11] = Permeability of the compound in PBS/EtOH buffer (70:30) incubated for 18 hrs by UV plate reader based PAMPA assay; type: ADME; conditions: read-out: permeability
[12] = tested on: MM1.S; experiment: Induction of DNA hypomethylation in human MM1.S cells assessed as CPG hypomethylation at position 4 at 10 nM measured after 5 days relative to control; type: cell-based; conditions: time 5.0 day
Summary of the method: (§2)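 MM1.S cells dosed every day for 5 days at 2 μM or 10 nM. DNA methylation at CpGs of the POU4F2 promoter read by pyrosequencing; run in duplicate.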

[13] = tested on: MM1.S; experiment: Induction of DNA hypomethylation in human MM1.S cells assessed as CPG hypomethylation at position 5 at 10 nM measured after 5 days relative to control; type: cell-based; conditions: time 5.0 day; summary of the method: as §2
[14] = Intrinsic clearance in human pooled hepatocytes; type: ADME, cell-based, Hepatocyte; conditions: read-out: CLH
[15] = Intrinsic clearance in mouse pooled hepatocytes; type: ADME, cell-based, Hepatocyte; conditions: read-out: CLH
[16] = Kinetic solubility of the compound; type: physicochemical; conditions: read-out: Kinetic_solubility
[17] = Apparent oral clearance in BALB/c RAG2-/- gammaC-/- mouse at 10 mg/kg, ip measured up to 24 hrs by UPLC-triple quadrupole MS analysis; type: ADME, organism-based; conditions: in vivo
[18] = Apparent volume of distribution during terminal phase in BALB/c RAG2-/- gammaC-/- mouse at 10 mg/kg, ip measured up to 24 hrs by UPLC-triple quadrupole MS analysis; type: ADME, organism-based; conditions: in vivo, read-out: Vz/F
[19] = AUC (0 to 24 hrs) in BALB/c RAG2-/- gammaC-/- mouse at 10 mg/kg, ip using 80% saline 10% Tween20 and 10% DMSO formulation measured up to 24 hrs by UPLC-triple quadrupole MS analysis; type: ADME, organism-based; design: route intraperitoneal, dose 10 mg/kg, time <=24; conditions: in vivo
[20] = Apparent volume of distribution during terminal phase in BALB/c RAG2-/- gammaC-/- mouse at 10 mg/kg, ip using 80% saline 10% Tween20 and 10% DMSO formulation measured up to 24 hrs by UPLC-triple quadrupole MS analysis; type: ADME, organism-based; conditions: in vivo, read-out: Vz/F
[21] = time hrs <=72, read-out: pGI50 (converted)

Compound	GI50 [1] [nM]	GI50 [2] [nM]	GI50 [3] [nM]	IC50 [4] [nM]	IC50 [5] [nM]	IC50 [6] [nM]	GI50 ([7]; time hrs <=72, read-out: GI50) [nM]	GI50 [7, 21] [nM]	LC50 [8] [nM]	pLC50 [8]	also measured
COc1cc2c(NCC3CCN(c4ncc(C(=O)NO)cn4)CC3)cc(-c3ccc(C)o3)nc2cc1OCCCN1CCCC1	981	1300	6040	3	5	269	2080	2090	10900	4.96	Activity [9]: Toxic; Activity [10]: Toxic
COc1cc2nc(-c3ccc(C)o3)cc(NCC3CCN(c4ncc(C(=O)NO)cn4)CC3)c2cc1OC	103	547	482	7	18	> 10000	32	31.6	794	6.1	Papp at 18 h [11]: 0.504 ×10⁻⁶ cm/s; Activity [12]: 10%; Activity [13]: 10%; CLint scaled [14]: 54.2 mL/min/kg; CLint scaled [15]: 411 mL/min/kg; solubility kinetic [16]: < 0.987 µg/mL; CL/F [17]: 13.3 mL/min; Vd/F [18]: 4.6 L; AUC(0-t) [19]: 0.916 µM·h; Vd/F [20]: 6.56 L
